The source made the active and inactive calls. The calls are words filed in the database; no cut-off is given here.
What was measured:
3T3-L1 [1] = assay: Inhibition of lipid accumulation in mouse 3T3L1 cells at 10 uM by oil red o staining-based assay; assay type: functional
Method in brief: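 3T3-L1 preadipocytes differentiated for 6 days into mature adipocytes, then treated at 10 μM. Intracellular lipid stained with Oil Red O and quantified relative to vehicle. Mean ± SD of two independent experiments.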

3T3-L1 [2] = assay: Cytotoxicity against mouse 3T3L1 cells assessed as decrease in cell viability at 10 uM after 48 hrs by MTT assay; assay type: cell-based; conditions: 3t3-l1, 48 h
Method in brief: (§1)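 3T3-L1 preadipocytes given 5, 10, 20 and 40 μM for 48 h, with 1% DMSO as control. Viability measured by MTT. Mean ± SD of two independent experiments.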

3T3-L1 [3] = assay: Cytotoxicity against mouse 3T3L1 cells assessed as decrease in cell viability at 40 uM after 48 hrs by MTT assay; assay type: cell-based; conditions: 3t3-l1, 48 h; method in brief: as §1
[4] = target: T1, Bile acid receptor (Homo sapiens) (UniProt Q96RI1); assay: Activation of FXR in human HepG2 cells assessed as upregulation of FXR mRNA expression at 10 uM by RT-PCR method; assay type: cell-based
T1 sequence (whole entry): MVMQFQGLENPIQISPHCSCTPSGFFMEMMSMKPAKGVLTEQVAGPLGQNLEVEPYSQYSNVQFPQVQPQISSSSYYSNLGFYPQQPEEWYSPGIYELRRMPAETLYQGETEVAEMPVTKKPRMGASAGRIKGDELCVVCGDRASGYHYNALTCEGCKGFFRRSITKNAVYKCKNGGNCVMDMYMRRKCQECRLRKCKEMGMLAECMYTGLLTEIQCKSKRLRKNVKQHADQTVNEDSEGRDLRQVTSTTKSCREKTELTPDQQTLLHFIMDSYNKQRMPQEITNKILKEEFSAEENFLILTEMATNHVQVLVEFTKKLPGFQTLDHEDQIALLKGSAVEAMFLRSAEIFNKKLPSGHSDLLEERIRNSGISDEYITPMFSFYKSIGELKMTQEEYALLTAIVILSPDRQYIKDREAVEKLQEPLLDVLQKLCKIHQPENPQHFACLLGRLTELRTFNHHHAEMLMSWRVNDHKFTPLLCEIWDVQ
Method in brief: (§2)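 HepG2 cells treated at 10 μM. mRNA of FXR, SHP and SREBP-1c quantified by real-time PCR against vehicle (0.1% DMSO). Mean ± SEM, n = 3.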

[5] = target: T1, Bile acid receptor (Homo sapiens); assay: Activation of FXR in human HepG2 cells assessed as upregulation of SHP mRNA expression at 10 uM by RT-PCR method; assay type: cell-based; method in brief: as §2
HepG2 = assay: Cytotoxicity against human HepG2 cells assessed as decrease in cell viability at 5 to 80 uM after 48 hrs by MTT assay; assay type: cell-based; conditions: hepg2, 48 h
Method in brief: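 HepG2 cells exposed to 5, 10, 20, 40 and 80 μM for 48 h. Viability read by MTT.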

[6] = target: T1, Bile acid receptor (Homo sapiens); assay: Activation of FXR in human HepG2 cells assessed as downregulation of SREBP-1c mRNA expression at 10 uM by RT-PCR method; assay type: cell-based; method in brief: as §2

Row | Structure (SMILES) | inhibition (3T3-L1 [1]) | Activity (3T3-L1 [2]) | Activity (3T3-L1 [3]) | Activity [4] | inhibition at 10 µM (3T3-L1 [1]) | Activity [5] | Activity (HepG2) | Activity [6]
1 | C[C@H](CCC(=O)O)[C@H]1CC[C@H]2[C@@H]3[C@H](O)C[C@@H]4C[C@H](O)CC[C@]4(C)[C@H]3CC[C@]12C | Active |  |  |  |  |  |  | 
2 | Cc1noc(C)c1C(=O)N[C@H]1CC[C@@]2(C)[C@@H](C1)C[C@@H](O)[C@@H]1[C@@H]2CC[C@]2(C)[C@@H]([C@H](C)CCC(=O)Nc3ccc(F)cc3)CC[C@@H]12 | Active | Non-Toxic | Non-Toxic |  |  |  |  | 
3 | CNC(=O)CC[C@@H](C)[C@H]1CC[C@H]2[C@@H]3[C@H](O)C[C@@H]4C[C@@H](NC(=O)c5c(C)noc5C)CC[C@]4(C)[C@H]3CC[C@]12C |  | Non-Toxic | Non-Toxic | Active | 30.5% | Active | Non-Toxic | Active
4 | Cc1noc(C)c1C(=O)N[C@H]1CC[C@@]2(C)[C@@H](C1)C[C@@H](O)[C@@H]1[C@@H]2CC[C@]2(C)[C@@H]([C@H](C)CCC(N)=O)CC[C@@H]12 | Active | Non-Toxic | Non-Toxic |  |  |  |  | 
5 | Cc1noc(C)c1C(=O)N[C@H]1CC[C@@]2(C)[C@@H](C1)C[C@@H](O)[C@@H]1[C@@H]2CC[C@]2(C)[C@@H]([C@H](C)CCC(=O)O)CC[C@@H]12 | Active | Non-Toxic | Non-Toxic |  |  |  |  | 
6 | CCNC(=O)CC[C@@H](C)[C@H]1CC[C@H]2[C@@H]3[C@H](O)C[C@@H]4C[C@@H](NC(=O)c5c(C)noc5C)CC[C@]4(C)[C@H]3CC[C@]12C | Active | Non-Toxic | Non-Toxic |  |  |  |  | 
7 | Cc1noc(C)c1C(=O)N[C@H]1CC[C@@]2(C)[C@@H](C1)C[C@@H](O)[C@@H]1[C@@H]2CC[C@]2(C)[C@@H]([C@H](C)CCC(=O)Nc3cccc(Cl)c3)CC[C@@H]12 | Active | Non-Toxic | Non-Toxic |  |  |  |  | 
8 | COC(=O)CC[C@@H](C)[C@H]1CC[C@H]2[C@@H]3[C@H](O)C[C@@H]4C[C@@H](NC(=O)c5c(C)noc5C)CC[C@]4(C)[C@H]3CC[C@]12C | Active | Non-Toxic | Non-Toxic |  |  |  |  | 
9 | Cc1noc(C)c1C(=O)N[C@H]1CC[C@@]2(C)[C@@H](C1)C[C@@H](O)[C@@H]1[C@@H]2CC[C@]2(C)[C@@H]([C@H](C)CCC(=O)Nc3ccc(Cl)cc3)CC[C@@H]12 | Active | Non-Toxic | Non-Toxic |  |  |  |  | 
10 | Cc1noc(C)c1C(=O)N[C@H]1CC[C@@]2(C)[C@@H](C1)C[C@@H](O)[C@@H]1[C@@H]2CC[C@]2(C)[C@@H]([C@H](C)CCC(=O)NCC(=O)O)CC[C@@H]12 | Active | Non-Toxic | Non-Toxic |  |  |  |  | 
11 | CC(=O)Nc1ccc(NC(=O)CC[C@@H](C)[C@H]2CC[C@H]3[C@@H]4[C@H](O)C[C@@H]5C[C@@H](NC(=O)c6c(C)noc6C)CC[C@]5(C)[C@H]4CC[C@]23C)cc1 | Active | Non-Toxic | Toxic |  |  |  |  | 
12 | CC(C)c1onc(-c2c(Cl)cccc2Cl)c1COc1ccc(/C=C/c2cccc(C(=O)O)c2)c(Cl)c1 |  |  |  | Active |  | Active | Non-Toxic | Active

— ChEMBL document CHEMBL4229458, “Lipid accumulation inhibitory activities of novel isoxazole-based chenodeoxycholic acids: Design, synthesis and preliminary mechanism study” (Bioorg Med Chem Lett, 2018)
